High-throughput results: PubChem BioAssay, Broad Institute
IDH1 R132H inh: blocks human IDH1 R132H reductase activity; actives 0.18% (n = 70,000); O75874; AID 624101; diaphorase/resazurin fluorescence, 60 min; inhibition, % at 10 µM; in the data active = inhibition above about 34%;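 note: 0% = DMSO and 100% = no enzyme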
GASC1 inh: inhibitors of human demethylase GASC-1 KDM4C | Q9H3R0 | GST-KDM4C 2-372, H3K9me3 peptide, LANCE TR-FRET | inhibition, % at 12.5 µM | actives 0.15% (n = 96,000) | AID 720574;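 active = mean replicate inhibition above about 25%, with at least 55% of replicates also reaching it, limit read from the data, passing the limit was not always enough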
Target sequence (Q9H3R0 2-372 limits assumed): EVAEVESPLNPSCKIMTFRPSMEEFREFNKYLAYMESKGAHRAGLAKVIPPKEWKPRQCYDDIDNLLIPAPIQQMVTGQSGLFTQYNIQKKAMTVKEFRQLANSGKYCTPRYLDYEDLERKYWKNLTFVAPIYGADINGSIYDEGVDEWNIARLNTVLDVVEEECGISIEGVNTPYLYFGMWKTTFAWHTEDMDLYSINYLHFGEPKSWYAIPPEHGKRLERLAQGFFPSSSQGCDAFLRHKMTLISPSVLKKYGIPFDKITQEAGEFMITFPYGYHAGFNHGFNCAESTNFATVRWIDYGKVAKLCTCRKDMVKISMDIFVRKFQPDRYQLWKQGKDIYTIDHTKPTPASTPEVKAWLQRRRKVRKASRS
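Assay system: GST-GASC-1 enzyme fragment 2-372 | Amount: 10 nM enzyme | Medium: HEPES buffer, pH 7.5, plus ascorbate | Reagent: H3K9me3 peptide substrate, Fe(II), 2-oxoglutarate | Doses: Single-point compound screen | Incubation: 30 min demethylation and 1 h detection at room temperature | Measured by: LANCE TR-FRET, excitation 340 nm, emissions 618 and 671 nm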
Tcruzi prolif: inhibitors of T. cruzi proliferation; actives 5.9% (n = 77,000); T. cruzi beta-gal in NIH3T3, GalScreen luminescence, 90 h; inhibition, % at 8.34 µM;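 active = mean inhibition above about 93%, with at least 55% of replicates each passing it, limit read from the data, passing the limit was not always enough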
Pf Dd2 inh: blocks growth of Plasmodium falciparum Dd2 parasites. activity change, % at 10 µM. actives 2.3% (n = 94,000). P. falciparum Dd2 growth, SYBR Green, 72 h; stronger effect = lower value; in the data active = activity change below about -80%
Starred values were filed as active, the others as inactive; x = no result given; ! = not active in a repeat. A selection: hits, their analogues and other compounds. The true share with any hit is near 5.9%.

SMILES | IDH1 R132H inh | GASC1 inh | Tcruzi prolif | Pf Dd2 inh
COc1ccccc1OCCCSc1nc(-c2ccccc2)cc(=O)[nH]1 | 9 | x | x | x
CCCNC(=O)C[C@@H]1C[C@H]2c3cc(N(C)C)ccc3O[C@H]2[C@@H](CO)O1 | -3 | 28* | 28 | 10
O=C(Cc1ccncc1)NCC[C@H]1CC[C@H](NC(=O)C2CCCC2)[C@H](CO)O1 | 71* | 58* | x | 15
COc1ccccc1NC(=O)CCCC(=O)O | 3 | x | x | x
Cc1cc(C)cc(C(=O)N(C)C(Cc2ccc(-c3ccccc3)cc2)C(=O)NC(Cc2c[nH]c3ccccc23)C(=O)O)c1 (configuration not stated) | 0 | x | x | x
COc1ccc2c3c(n(C)c2c1)[C@H](CO)N(C(=O)C1CC1)CC31CCN(C(=O)Nc2cccc(F)c2)CC1 | x | 0 | x | -82*
N#Cc1cccc(-c2ccc(C3[C@@H]4CN(S(=O)(=O)c5ccc(F)cc5)C[C@H]3N4)cc2)c1 (some centres not stated) | x | 34*! | x | -72
C[C@@H]1CCCCO[C@@H](CN(C)Cc2ccc(C(F)(F)F)cc2)[C@@H](C)CN([C@@H](C)CO)C(=O)c2cc(NC(=O)Nc3ccc4c(c3)OCO4)ccc2O1 | 1 | -1 | 85 | -8
C[C@@H]1CN([C@H](C)CO)C(=O)c2cc(NC(=O)Nc3cccc4ccccc34)ccc2O[C@@H](C)CCCCO[C@@H]1CN(C)CC1CCCCC1 | x | -5 | 122 | -88*
COc1ccc(NC(=O)N(C)C[C@H]2OCCCC[C@@H](C)Oc3ccc(NC(=O)Nc4ccc(C(F)(F)F)cc4)cc3C(=O)N([C@@H](C)CO)C[C@@H]2C)cc1 | x | 5 | 83 | -84*
C[C@@H]1CN([C@@H](C)CO)C(=O)Cc2cc(NC(=O)Nc3cccc4ccccc34)ccc2O[C@@H]1CN(C)CC1CC1 | 1 | -1 | 36 | -85*
COc1cccc(S(=O)(=O)Nc2ccc3c(c2)[C@@H]2C[C@H](CC(=O)NCc4ccccc4F)O[C@@H](CO)[C@@H]2O3)c1 | 0 | 7 | 71 | -79
COc1ccc(CN2C[C@H](C)[C@@H](OC)CN(C)C(=O)c3ccc(NC(=O)c4nc5ccccc5s4)cc3OC[C@@H]2C)cc1 | 0 | -3 | 93 | -90*
O=C(Nc1ccccc1)N1CCCCN2[C@@H](CO)[C@H](c3ccc(C#Cc4cccnc4)cc3)[C@@H]2C1 | x | -1 | 5 | -83*
COc1ccc(NC(=O)N(C)C[C@H]2OCc3cnnn3CCCC(=O)N([C@H](C)CO)C[C@H]2C)c(OC)c1 | 54* | 9 | -7 | 1
C[C@H](CO)N1C[C@H](C)[C@H](CN(C)Cc2ccc(C(=O)Nc3ccccc3N)cc2)Oc2c(NC(=O)Nc3ccc4c(c3)OCO4)cccc2C1=O | 0 | -1 | 110 | -79
C[C@@H]1CN([C@@H](C)CO)C(=O)c2cc(NC(=O)CCC(F)(F)F)ccc2O[C@@H](C)CCCCO[C@H]1CN(C)C(=O)Nc1cccc2ccccc12 | 1 | 1 | 60 | -85*
O=c1cc(-c2ccc(O)cc2)oc2cc(OC3OC(CO)C(O)C(O)C3OC3OCC(O)(CO)C3O)cc(O)c12 (configuration not stated) | -1 | x | x | x
CO[C@@H]1CN(C)C(=O)c2ccc(NC(=O)c3cc(C)on3)cc2OC[C@@H](C)N(S(=O)(=O)c2cccc(C)c2)C[C@H]1C | 0 | 0 | x | -86*
O=C(Cn1cnc2ccccc2c1=O)Nc1ccc(Cl)c(Cl)c1 | 0 | x | x | x
COc1ccc(S(=O)(=O)N(C)C[C@H]2OCCCC[C@H](C)Oc3ccc(NC(=O)NC4CCCCC4)cc3C(=O)N([C@H](C)CO)C[C@H]2C)cc1 | 0 | -2 | 95 | -86*
